We go through 19 compounds from ChEMBL document CHEMBL1132636, “Phthalein derivatives as a new tool for selectivity in thymidylate synthase inhibition” (J Med Chem, 1999).

In brackets after ≈: the same amount, converted by molar mass.

Assay [1] is described as follows: Ratio of cytotoxic concentration to that of minimum inhibitory concentration against Streptococcus (CC50/MIC50). The class given is functional.
The test system of assay [2] is Staphylococcus aureus. As to the kind of experiment: In vitro inhibition of Staphylococcus aureus growth. It counts as functional. In outline: (§1)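 Bacterial clinical isolates (S. aureus, group D Streptococcus) grown in nutrient broth pH 7.2, inoculum 10³ cells/tube, with serial dilutions of compound from a DMSO stock.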
The subject of assay [3] is thymidylate synthase (Lactobacillus casei).
Assay [4] deals with MT4. The assay can be described thus: In vitro cytotoxicity against mock infected MT-4 cells. Particulars: Homo sapiens. The class given is functional. In outline:
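Uninfected MT-4 cells, 1 × 10⁴ per well in RPMI with 10% FCS, with serial compound dilutions from a DMSO stock. Incubated 4 days at 37 °C, run in parallel with the anti-HIV assay. Viable cells counted by MTT; reported as CC50.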

Assay [5] relates to thymidylate synthase (Cryptococcus neoformans).
The target of assay [6] is Thymidylate synthase (Homo sapiens) (UniProt P04818).
Sequence of Thymidylate synthase (Homo sapiens) (P04818 2-313 limits assumed): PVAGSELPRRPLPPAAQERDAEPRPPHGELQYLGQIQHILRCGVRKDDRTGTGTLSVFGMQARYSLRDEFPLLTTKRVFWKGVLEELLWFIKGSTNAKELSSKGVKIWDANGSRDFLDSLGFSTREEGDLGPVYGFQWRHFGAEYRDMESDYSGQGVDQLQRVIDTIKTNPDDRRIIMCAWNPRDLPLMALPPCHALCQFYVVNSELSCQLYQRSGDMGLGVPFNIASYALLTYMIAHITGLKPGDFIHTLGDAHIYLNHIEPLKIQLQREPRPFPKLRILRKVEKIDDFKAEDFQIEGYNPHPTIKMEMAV
In assay [7] the test system is Staphylococcus aureus. The assay can be described thus: In vitro evaluation for minimum germicidal effect on Staphylococcus aureus was determined. It counts as functional.
Assay [8] relates to Cryptococcus neoformans. The assay can be described thus: In vitro inhibition of Cryptococcus neoformans growth. It counts as functional. In outline:
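Cr. neoformans in Sabouraud dextrose broth pH 5.7, 10³ blastospores or CFU/tube, serial compound dilutions, 37 °C, read after 5 days. MIC is the lowest concentration with no macroscopic growth. MGC is taken by subculturing negative tubes onto drug-free Sabouraud agar.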

Assay [9] deals with thymidylate synthase (Pneumocystis carinii).
In assay [10] the test system is Streptococcus. As to the kind of experiment: In vitro inhibition of Streptococcus growth. The class given is functional. In outline: as §1
Assay [11] deals with Streptococcus. The assay can be described thus: In vitro minimum concentration for germicidal effect on Streptococcus. The class given is functional.
For assay [12], the target named is T1, Thymidylate synthase (Lactobacillus casei) (UniProt P00469).
T1 sequence (whole entry): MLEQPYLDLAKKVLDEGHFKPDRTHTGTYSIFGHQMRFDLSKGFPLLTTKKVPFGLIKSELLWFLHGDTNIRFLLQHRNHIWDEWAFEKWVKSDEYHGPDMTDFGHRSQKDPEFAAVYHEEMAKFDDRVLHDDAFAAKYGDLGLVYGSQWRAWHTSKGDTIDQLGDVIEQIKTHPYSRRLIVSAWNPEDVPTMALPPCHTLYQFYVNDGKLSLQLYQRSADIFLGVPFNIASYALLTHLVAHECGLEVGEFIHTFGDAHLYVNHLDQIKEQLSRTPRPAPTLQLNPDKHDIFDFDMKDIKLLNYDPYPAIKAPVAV
As to the kind of experiment: Compound was evaluated for the percentage inhibition against Lactobacillus casei Thymidylate synthase (LcTS) at 27 uM. Particulars: Lacticaseibacillus casei. In outline: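 Single concentration 27 µM, initial TS rates measured with and without inhibitor; IF = Vii/Vi. Purified L. casei TS, TES 50 mM pH 7.4 buffer with MgCl2, formaldehyde, EDTA, 2-mercaptoethanol; dUMP 120 µM, folate 60 µM, 20 °C. Read-out is absorbance rise at 340 nm. At least three determinations, each within 10% of the mean.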

In assay [13] the target is T1, Thymidylate synthase (Lactobacillus casei). Particulars: Lacticaseibacillus casei.

Consider `O=C1OC(c2ccc(O)cc2)(c2ccc(O)cc2)c2ccc(Br)c3cccc1c23.O=C1OC(c2ccc(O)cc2)(c2ccc(O)cc2)c2cccc3c(Br)ccc1c23`, for which, in assay [1], the SI came out at 10.8. Besides, the MIC worked out at 7 µM in assay [2], 37.5 µM in assay [8] and 7 µM in assay [10]. Besides, the IF in [3] was 0.112; in assay [5], 0.243; in [6] it was 0.453; in assay [9] it was 0.536. Further, in assay [4], the CC50 was determined as 76 µM. Moreover, the MGC in assay [7] and in assay [11] was 28 µM each time.
On to `O=C1OC(c2ccc(O)c(Cl)c2)(c2ccc(O)c(Cl)c2)c2ccc(Cl)c3cccc1c23.O=C1OC(c2ccc(O)c(Cl)c2)(c2ccc(O)c(Cl)c2)c2cccc3c(Cl)ccc1c23`, for which the figures for the MIC in assay [2], in assay [8] and in assay [10] were 3 µM, 9.37 µM and 1.6 µM, respectively. The compound further came in with a CC50 in [4] of 63 µM. For the same compound, the IF in [6] amounted to 1. Besides, the MGC in [7] turned out to be 3 µM; in assay [11] it was 1.6 µM.
Regarding `O=C1OC(c2ccc(O)c(Cl)c2)(c2ccc(O)c(Cl)c2)c2cc3ccccc3cc21`, the SI in assay [1] is 39.6. For the same compound, the MIC in assay [2] was 3.1 µM (≈ 1.36 µg/mL); in assay [8] it was > 200 µM; in assay [10], 3.1 µM (≈ 1.36 µg/mL). Besides, the IF stood at 0.093 in [3] and 0.103 in assay [6]. The same compound came in with a CC50 in assay [4] of 120 µM. The MGC in assay [7] and in [11] was 6.2 µM each time.
On to `O=C1OC(c2ccc(O)c(F)c2)(c2ccc(O)c(F)c2)c2cccc3cccc1c23`, for which the minimum inhibitory concentration (MIC) in assay [2] was 25 µM (≈ 10.1 µg/mL); in assay [8] it was > 200 µM; in [10], 25 µM (≈ 10.1 µg/mL). In [4], this compound yielded a cytotoxic concentration (CC50) of 117 µM. The same compound came in with an IF in assay [6] of 1. Further, the values for the MGC in [7] and in [11] were 50 µM and 25 µM, respectively.
With `COc1ccc(C2(c3ccc(OC)cc3)OC(=O)c3cccc4cccc2c34)cc1`, in [12], the inhibition is 47%. The MIC in [2], in [8] and in [10] was > 21 µM each time. Also, the IF stood at 0.624 in [3], 0.836 in [5], 1 in [6] and 0.749 in assay [9]. This compound also showed a CC50 in assay [4] of 21 µM.
In the case of `O=C1OC(c2ccc(O)cc2)(c2ccc(O)cc2)c2ccccc21` [PHENOLPHTHALEIN], the MIC was > 58 µM in assay [2], > 58 µM in assay [8] and 38 µM (≈ 12.1 µg/mL) in assay [10]. Further, the IF in assay [13] was found to be 0.444; in assay [6], 0.182. Also, it took 58 µM to reach half-maximal cytotoxicity in [4] (CC50). In [11], this compound returned an MGC of 58 µM.
For `O=C1OC(c2ccc(O)cc2)(c2ccc(O)cc2)c2ccc3c4c(ccc1c24)CC3`, the SI in [1] came to 3.3. Further, the MIC in assay [2] is 16 µM (≈ 6.31 µg/mL); in assay [8], > 53 µM; in assay [10] it was 16 µM (≈ 6.31 µg/mL). Also, the IF is 0.409 in assay [3], 0.344 in assay [5], 0.475 in assay [6] and 0.344 in assay [9]. The compound further registered a CC50 in assay [4] of 53 µM. The MGC in assay [7] and in assay [11] was 32 µM throughout.
`O=C1OC(c2ccc(O)cc2)(c2ccc(O)c3ccccc23)c2ccccc21` (stereo not drawn): in assay [1], the SI is 6.7. Moreover, the MIC is 17 µM (≈ 6.26 µg/mL) in [2], > 54 µM in assay [8] and 8 µM (≈ 2.95 µg/mL) in assay [10]. For the same compound, the IF was 0.529 in assay [3], 0.389 in assay [5], 0.172 in assay [6] and 0.498 in assay [9]. The compound further gave a CC50 in assay [4] of 54 µM. The MGC was 54 µM in assay [7] and 34 µM in [11].
On to `O=C1OC(c2ccc(O)cc2)(c2ccc(O)cc2)c2cc3ccccc3cc21`, for which, in [1], the SI came to 2.3. The MIC in assay [2] was 17 µM (≈ 6.26 µg/mL); in [8] it was > 79 µM; in assay [10], 34 µM (≈ 12.5 µg/mL). In addition, the IF in assay [3] turned out to be 0.247; in assay [5], 0.215; in [6] it was 0.594; in assay [9], 0.459. Besides, the CC50 in assay [4] turned out to be 79 µM. In addition, the values for the MGC in assay [7] and in assay [11] were 68 µM and 34 µM, respectively.
As for `Cc1ccc(C(C)C)c(O)c1C1(O)OC(=O)c2cccc3cccc1c23` (stereo not drawn), the MIC in assay [2] was > 89 µM; in [8], > 89 µM; in assay [10], 72 µM (≈ 25.1 µg/mL). Moreover, the CC50 in assay [4] stood at 89 µM. This compound displayed an IF in assay [6] of 1. The MGC in assay [11] was >89 µM.
In the case of `O=C1OC(O)(c2ccc(O)c(Cl)c2)c2ccc([N+](=O)[O-])c3cccc1c23` (stereo not drawn), the SI in assay [1] is given as 8.24. Moreover, the MIC in assay [2] is 4 µM (≈ 1.49 µg/mL); in assay [8], > 66 µM; in assay [10], 8 µM (≈ 2.97 µg/mL). In addition, the IF in assay [3] was 0.086; in assay [5], < 0.04; in [6], 1; in assay [9], 0.418. This compound also came in with a CC50 in [4] of 66 µM. The MGC stood at 17 µM in assay [7] and 8 µM in [11].
In the case of `O=C1OC(O)(c2ccccc2O)c2cccc3cccc1c23` (stereo not drawn), the SI in [1] turned out to be 1.5. Further, the MIC in assay [2] was > 263 µM; in assay [8] it was 18.7 µM (≈ 5.47 µg/mL); in assay [10] it was 171 µM (≈ 50 µg/mL). In addition, the IF in [3] came out at 0.781; in assay [5], 0.576; in assay [6] it was 0.957; in [9], 0.151. In addition, half-maximal cytotoxicity in assay [4] (CC50) was put at 263 µM. In [11], this compound had an MGC of 263 µM.
As to `O=C1OC(c2ccc(O)cc2)(c2ccc(O)cc2)c2cccc3cccc1c23`, the MIC in assay [2] was 34 µM (≈ 12.5 µg/mL); in assay [8], > 41 µM; in assay [10], 17 µM (≈ 6.26 µg/mL). In assay [4], it took 41 µM to reach half-maximal cytotoxicity (CC50). The compound further displayed an IF in [6] of 0.272. Besides, the MGC in assay [7] was 41 µM; in assay [11], 34 µM.
For the compound `O=C1OC(c2ccc(O)c(Cl)c2)(c2ccc(O)c(Cl)c2)c2ccccc21`, the SI in assay [1] is 2.4. Moreover, the MIC in [2] is 32 µM (≈ 12.4 µg/mL); in [8] it was > 77 µM; in assay [10] it was 32 µM (≈ 12.4 µg/mL). Also, the IF in assay [3] was 0.47; in assay [5] it was 0.704; in assay [6] it was 0.67; in assay [9], 0.725. Moreover, the CC50 in assay [4] was 77 µM. For the same compound, the MGC came to 64 µM in assay [7] and 32 µM in [11].
In the case of `O=C1OC(c2ccc(O)cc2)(c2ccc(O)cc2)c2ccc([N+](=O)[O-])c3cccc1c23`, the MIC in assay [2] is 15 µM (≈ 6.2 µg/mL); in [8] it was > 41 µM; in assay [10], > 41 µM. Moreover, in assay [4], the CC50 is 41 µM. Further, the IF in [6] amounted to 0.424. Further, in [7], the MGC was 30 µM.
As to `O=C1OC(c2ccc(O)c(Cl)c2)(c2ccc(O)c(Cl)c2)c2cccc3cccc1c23`, the MIC in assay [2] is 7 µM (≈ 3.06 µg/mL); in assay [8], 9.37 µM (≈ 4.1 µg/mL); in assay [10] it was 1.8 µM (≈ 0.787 µg/mL). Besides, half-maximal cytotoxicity in [4] (CC50) was put at 46 µM. In addition, the IF in assay [6] was found to be 0.814. Moreover, the MGC was 14 µM in assay [7] and 3.5 µM in [11].
Turning to `O=C1OC(c2ccc(O)cc2)(c2ccc(O)cc2)c2ccc(Cl)c3cccc1c23.O=C1OC(c2ccc(O)cc2)(c2ccc(O)cc2)c2cccc3c(Cl)ccc1c23`, the MIC is 8 µM in assay [2], > 69 µM in [8] and 8 µM in assay [10]. This compound also yielded a CC50 in assay [4] of 69 µM. The compound further registered an IF in [6] of 0.438. In addition, the MGC was 16 µM in assay [7] and 8 µM in assay [11].
Regarding `O=C1OC(c2ccc(O)c(Cl)c2)(c2ccc(O)c(Cl)c2)c2ccc(Br)c3cccc1c23.O=C1OC(c2ccc(O)c(Cl)c2)(c2ccc(O)c(Cl)c2)c2cccc3c(Br)ccc1c23`, the SI in [1] is 49.6. The figures for the MIC in assay [2], in assay [8] and in [10] were 3.1 µM, > 200 µM and 3.1 µM, respectively. Also, the IF turned out to be 0.36 in assay [3] and 1 in [6]. It took 154 µM to reach half-maximal cytotoxicity in assay [4] (CC50). Also, the MGC in assay [7] came out at 12.5 µM; in [11] it was 3.1 µM.
Take `O=C1OC(c2ccc(O)c(F)c2)(c2ccc(O)c(F)c2)c2cc3ccccc3cc21`: the SI in assay [1] came to 6.2. The minimum inhibitory concentration (MIC) was 15 µM (≈ 6.07 µg/mL) in assay [2], > 94 µM in assay [8] and 15 µM (≈ 6.07 µg/mL) in assay [10]. Also, the IF in assay [3] was found to be 0.298; in assay [5], 0.507; in assay [6], 0.521; in [9] it was 0.582. Also, in assay [4], half-maximal cytotoxicity (CC50) was put at 94 µM. Also, the MGC in assay [7] amounted to 30 µM; in assay [11] it was 15 µM.
